Source: ChEMBL document CHEMBL4680101, “Discovery and Optimization of Allosteric Inhibitors of Mutant Isocitrate Dehydrogenase 1 (R132H IDH1) Displaying Activity in Human Acute Myeloid Leukemia Cells” (J Med Chem, 2016)
“And” between values parts separate entries of the source, which are not always exact repeats. Equal values may be shown once. The source made the active and inactive calls. The rule behind the calls is not given here.

Key:
[1] = biological target: T1, Isocitrate dehydrogenase [NADP] cytoplasmic (Homo sapiens, UniProt O75874, R132H); test: Allosteric inhibition of IDH1 R132H mutant (unknown origin) expressed in HEK293T cells assessed as reduction in 2-HG production incubated for 48 hrs by LC-MS/MS analysis; type: cell-based
In short: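 HEK293T cells reverse-transfected with pcDNA3.1 IDH1 R132H (Lipofectamine 2000), 6 h at 37 °C in 1% FBS plating medium, then assay medium. Compound added in DMSO (0.15% final), 48 h at 37 °C. Medium 2-HG quantified by HILIC LC-MS/MS with D3-2-HG internal standard, normalised to Hoechst nuclear count. Mean of two biological replicates.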
Target sequence in this assay (O75874 2-414 R132H limits assumed): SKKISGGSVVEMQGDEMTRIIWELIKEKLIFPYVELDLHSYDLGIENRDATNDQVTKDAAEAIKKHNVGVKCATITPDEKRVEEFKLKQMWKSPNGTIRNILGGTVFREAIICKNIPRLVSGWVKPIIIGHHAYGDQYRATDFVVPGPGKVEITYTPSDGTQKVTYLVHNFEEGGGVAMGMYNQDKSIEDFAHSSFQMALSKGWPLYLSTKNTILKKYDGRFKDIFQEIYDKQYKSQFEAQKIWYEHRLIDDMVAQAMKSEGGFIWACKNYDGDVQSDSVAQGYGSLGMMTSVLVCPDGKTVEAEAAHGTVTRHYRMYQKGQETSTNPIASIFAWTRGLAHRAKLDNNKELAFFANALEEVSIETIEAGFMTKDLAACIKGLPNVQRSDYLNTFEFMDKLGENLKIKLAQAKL

[2] = tested on: HeLa; test: Cytotoxicity in human HeLa cells; type: cell-based
[3] = biological target: T1, Isocitrate dehydrogenase [NADP] cytoplasmic; test: Inhibition of IDH1 R132H mutant (unknown origin) using alpha-ketoglutarate and NADPH incubated for 60 mins by fluorescence based assay
Target sequence in this assay (O75874 2-414 R132H limits assumed): as above

[4] = biological target: T2, Isocitrate dehydrogenase [NADP] cytoplasmic (Homo sapiens, UniProt O75874); test: Inhibition of wild type IDH1 (unknown origin) using alpha-ketoglutarate and NADPH incubated for 30 mins by fluorescence based assay
[5] = biological target: Isocitrate dehydrogenase [NADP] cytoplasmic (Homo sapiens, UniProt O75874, R132C); test: Inhibition of IDH1 R132C mutant (unknown origin) using alpha-ketoglutarate and NADPH incubated for 30 mins by fluorescence based assay
In short: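 IDH1 R132C (100 nM) in 20 mM Tris pH 7.5, 10 mM MgCl2, 150 mM NaCl, 0.03% BSA with 0.5 mM α-ketoglutarate and 50 µM NADPH. Reaction 30 min at 26 °C. NADPH consumption read via diaphorase/resazurin coupling, resorufin fluorescence Ex544/Em590.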

[6] = biological target: 11-beta-hydroxysteroid dehydrogenase 1 (Homo sapiens, UniProt P28845); test: Inhibition of active recombinant human N-terminal His-tagged 11-betaHSD1 expressed in Escherichia coli using cortisone, NADPH and glucose-6-phosphate incubated for 2 hrs by glucose-6-phosphate dehydrogenase based coupled HTRF immuno-competitive assay
In short: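 Coupled HTRF immuno-competitive assay: 11β-HSD1 (1.5 µg/ml) in 100 mM potassium phosphate pH 7.6 with 160 nM cortisone, 1 mM EDTA, 1 mM glucose-6-phosphate and 12.5 µg/ml G6PD, started with 0.1 mM NADPH. Reaction 30 min at 37 °C, stopped with glycyrrhetinic acid in cortisol-d2, then anti-cortisol cryptate for 2 h at room temperature. TR-FRET read-out.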

[7] = tested on: Isocitrate dehydrogenase [NADP] cytoplasmic (Homo sapiens), O75874 [R132H]; test: (§1) Allosteric inhibition of Myc-tagged IDH1 R132H mutant (unknown origin) expressed in human THP-1 cells assessed as inhibition of 2-HG production incubated for 5 days in presence of doxycycline by LC-MS/MS analysis; type: cell-based; conditions: filed as negative allosteric modulator, time 5.0 day
In short: (§2)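 THP1 cells carrying doxycycline-inducible Myc-tagged IDH1 R132H (lentiviral, blasticidin-selected) cultured 5 days with doxycycline and compound. 2-HG measured by HILIC LC-MS/MS after solid-phase extraction, D3-2-HG internal standard, against a medium-spiked standard curve. Mean of two biological replicates.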

[8] = biological target: T1, Isocitrate dehydrogenase [NADP] cytoplasmic; test: as §1; type: cell-based; in short: as §2
Target sequence in this assay (O75874 whole entry R132H): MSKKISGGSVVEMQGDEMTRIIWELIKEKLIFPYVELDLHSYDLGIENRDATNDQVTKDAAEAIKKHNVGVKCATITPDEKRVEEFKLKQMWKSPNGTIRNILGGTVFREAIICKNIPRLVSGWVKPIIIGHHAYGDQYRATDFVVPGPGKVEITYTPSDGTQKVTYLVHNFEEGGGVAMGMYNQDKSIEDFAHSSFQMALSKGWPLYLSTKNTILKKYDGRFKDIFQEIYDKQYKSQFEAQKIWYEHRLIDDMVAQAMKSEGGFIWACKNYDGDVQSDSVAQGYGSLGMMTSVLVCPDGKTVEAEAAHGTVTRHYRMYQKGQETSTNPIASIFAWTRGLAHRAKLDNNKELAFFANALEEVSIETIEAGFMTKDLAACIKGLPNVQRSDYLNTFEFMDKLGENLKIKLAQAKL

[9] = tested on: Isocitrate dehydrogenase [NADP] cytoplasmic (Homo sapiens), O75874 [R132H]; test: Allosteric inhibition of Myc-tagged IDH1 R132H mutant (unknown origin) expressed in human THP-1 cells assessed as inhibition of 2-HG production at >=10 uM incubated for 5 days in presence of doxycycline by LC-MS/MS analysis; type: cell-based; conditions: filed as negative allosteric modulator, dose microM >=10, time 5.0 day; in short: as §2
[10] = tested on: THP-1; test: Effect on cell proliferation in human THP-1 cells; type: ADME, cell-based
[11] = Effect on cell differentiation in human THP-1 cells; type: ADME, cell-based
[12] = tested on: Leukemic blast cell; test: Induction of myeloid differentiation in human primary AML blast cells from patient with IDH1 R132H mutation assessed as up-regulation of CD11b at 1 times to 8 times IC50 incubated for 14 days by flow cytometry; type: functional, tissue-based; conditions: time 14.0 day
In short: (§3)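 Primary AML cells (≥80% blasts), 2 x 10^4 per condition in methylcellulose with cytokines (IL-3, IL-6, IL-11, FLT3L, SCF, TPO, G-CSF, EPO). Compound at 1x, 4x, 8x cellular IC50 or DMSO (1:1000), 14 days at 37 °C. Recovered cells stained for CD11b, CD15 and CD117, ≥30 min at 4 °C, read by flow cytometry.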

[13] = tested on: Leukemic blast cell; test: Induction of myeloid differentiation in human primary AML blast cells from patient with IDH1 R132H mutation assessed as up-regulation of CD15 at 1 times to 8 times IC50 incubated for 14 days by flow cytometry; type: functional, tissue-based; conditions: time 14.0 day; in short: as §3
[14] = tested on: Leukemic blast cell; test: Induction of myeloid differentiation in human primary AML blast cells from patient with IDH1 R132H mutation assessed as down-regulation of CD117 at 1 times to 8 times IC50 incubated for 14 days by flow cytometry; type: functional, tissue-based; conditions: time 14.0 day; in short: as §3
[15] = tested on: Leukemic blast cell; test: Induction of myeloid differentiation in human primary AML blast cells from patient with IDH1 R132H mutation assessed as induction of mature cellular morphology at 1 times to 8 times IC50 incubated for 14 days by cytospin based analysis; type: functional, tissue-based; conditions: time 14.0 day
In short: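 Primary IDH1 R132H AML cells in cytokine-supplemented methylcellulose with compound or DMSO vehicle for 14 days. Cells recovered by dilution in PBS and centrifugation, then examined on cytospin preparations for morphology.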

[16] = tested on: Leukemic blast cell; test: Induction of myeloid differentiation in human primary AML blast cells from patient with IDH1 R132H mutation assessed as increase in clonogenic activity at 1 times to 8 times IC50 incubated for 14 days by cytospin based analysis; type: functional, tissue-based; conditions: time 14.0 day
In short: (§4)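 Primary AML cells (≥80% blasts) seeded at 2 x 10^4 per condition in cytokine-supplemented methylcellulose with compound or DMSO vehicle (1:1000), 37 °C, 5% CO2. Colonies scored and counted after 14 days, expressed relative to vehicle control. Three independent experiments, mean ± standard error.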

[17] = tested on: Leukemic blast cell; test: Induction of myeloid differentiation in human primary AML blast cells from patient with wild type IDH1 assessed as increase in clonogenic activity at 1 times to 8 times IC50 incubated for 14 days by cytospin based analysis; type: functional, tissue-based; conditions: time 14.0 day; in short: as §4
[18] = tested on: Leukemic blast cell; test: Induction of myeloid differentiation in human primary AML blast cells from patient with wild type IDH1 assessed as up-regulation of CD11b at 1 times to 8 times IC50 incubated for 14 days by flow cytometry; type: functional, tissue-based; conditions: time 14.0 day; in short: as §3
[19] = tested on: Leukemic blast cell; test: Induction of myeloid differentiation in human primary AML blast cells from patient with wild type IDH1 assessed as up-regulation of CD15 at 1 times to 8 times IC50 incubated for 14 days by flow cytometry; type: functional, tissue-based; conditions: time 14.0 day; in short: as §3
[20] = tested on: Leukemic blast cell; test: Induction of myeloid differentiation in human primary AML blast cells from patient with wild type IDH1 assessed as down-regulation of CD117 at 1 times to 8 times IC50 incubated for 14 days by flow cytometry; type: functional, tissue-based; conditions: time 14.0 day; in short: as §3
[21] = biological target: T2, Isocitrate dehydrogenase [NADP] cytoplasmic; test: Inhibition of wild type IDH1 (unknown origin) using isocitrate and NADP incubated for 30 mins by fluorescence based assay
[22] = biological target: T3, Isocitrate dehydrogenase [NADP], mitochondrial (Homo sapiens, UniProt P48735); test: Inhibition of wild type IDH2 (unknown origin) using isocitrate and NADP incubated for 60 mins by fluorescence based assay
T3 sequence (P48735 whole entry): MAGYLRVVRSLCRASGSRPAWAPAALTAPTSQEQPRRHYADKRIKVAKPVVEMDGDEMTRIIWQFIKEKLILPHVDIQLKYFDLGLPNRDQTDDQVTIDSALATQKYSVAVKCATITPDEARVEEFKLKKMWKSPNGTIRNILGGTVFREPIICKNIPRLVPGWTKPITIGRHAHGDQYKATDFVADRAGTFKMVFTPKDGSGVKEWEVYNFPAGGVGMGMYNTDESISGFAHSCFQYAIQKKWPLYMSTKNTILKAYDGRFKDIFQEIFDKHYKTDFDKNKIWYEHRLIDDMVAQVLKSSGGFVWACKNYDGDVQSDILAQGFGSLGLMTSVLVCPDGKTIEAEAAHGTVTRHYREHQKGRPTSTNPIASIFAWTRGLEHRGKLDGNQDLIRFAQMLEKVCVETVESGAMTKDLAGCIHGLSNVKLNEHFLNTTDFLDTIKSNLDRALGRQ

[23] = biological target: Glucose-6-phosphate 1-dehydrogenase (Homo sapiens, UniProt P11413); test: Inhibition of wild type G6PD (unknown origin) using glucose-6-phosphate and NADP incubated for 30 mins by fluorescence based assay
Chain of Glucose-6-phosphate 1-dehydrogenase (P11413 whole entry): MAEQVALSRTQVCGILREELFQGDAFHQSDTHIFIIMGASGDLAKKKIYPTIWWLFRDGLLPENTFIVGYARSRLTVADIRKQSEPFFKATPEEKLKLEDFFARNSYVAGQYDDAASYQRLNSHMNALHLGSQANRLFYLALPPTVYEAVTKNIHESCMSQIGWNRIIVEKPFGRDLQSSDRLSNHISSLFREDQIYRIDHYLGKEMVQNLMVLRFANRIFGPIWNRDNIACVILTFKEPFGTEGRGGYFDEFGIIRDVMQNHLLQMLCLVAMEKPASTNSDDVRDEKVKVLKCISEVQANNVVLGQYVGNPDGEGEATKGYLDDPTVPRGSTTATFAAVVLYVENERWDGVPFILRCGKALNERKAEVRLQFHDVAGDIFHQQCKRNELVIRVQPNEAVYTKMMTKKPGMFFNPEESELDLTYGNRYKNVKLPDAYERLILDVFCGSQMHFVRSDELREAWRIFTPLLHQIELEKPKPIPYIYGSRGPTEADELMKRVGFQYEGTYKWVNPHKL

T2 sequence (O75874 whole entry): as the sequence (O75874 whole entry R132H) above, with H132R counted along it
Chain of Isocitrate dehydrogenase [NADP] cytoplasmic (Homo sapiens), O75874 [R132H] (O75874 whole entry R132H): as the sequence (O75874 whole entry R132H) above
Chain of Isocitrate dehydrogenase [NADP] cytoplasmic (Homo sapiens, UniProt O75874, R132C) (O75874 2-414 R132C limits assumed): as the sequence (O75874 2-414 R132H limits assumed) above, with H131C counted along it
Chain of 11-beta-hydroxysteroid dehydrogenase 1 (P28845 whole entry): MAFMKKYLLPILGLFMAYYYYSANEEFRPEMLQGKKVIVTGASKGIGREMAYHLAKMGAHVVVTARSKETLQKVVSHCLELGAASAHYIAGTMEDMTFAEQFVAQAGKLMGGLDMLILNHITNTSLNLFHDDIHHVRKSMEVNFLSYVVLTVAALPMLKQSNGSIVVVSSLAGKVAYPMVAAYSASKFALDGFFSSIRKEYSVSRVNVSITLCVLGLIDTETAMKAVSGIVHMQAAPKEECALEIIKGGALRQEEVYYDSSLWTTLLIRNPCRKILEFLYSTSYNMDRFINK

Row | IC50 [1] | IC50 [3] | inhibition [4] | Structure (SMILES) | IC50 [2] | also measured
1 | 8.5 µM | 1.3 µM | – | CC(C)CCOc1nc(N2CCC[C@@H](CC(=O)O)C2)ccc1C(=O)NC1C2CC3CC1CC(O)(C3)C2 (stereo partly drawn) | > 30 µM | –
2 | – | 2.3 µM and 2.2 µM | inactive | O=C(O)C[C@H]1CCN(c2ccc(C(=O)NC3C4CC5CC3CC(O)(C5)C4)c(SC3CCCCC3)n2)C1 (stereo partly drawn) | – | –
3 | > 30 µM | > 50 µM | – | COc1nc(N2CCC[C@@H](CC(=O)O)C2)ccc1C(=O)NC1CCCCC1 | > 30 µM | –
4 | 16 µM | 5.6 µM | – | O=C(O)C[C@@H]1CCCN(c2ccc(C(=O)NC3CCCCC3)c(OCc3ccccc3F)n2)C1 | > 30 µM | –
5 | 2.3 µM | 0.27 µM | – | CC(C)CCOc1nc(N2C[C@@H]3[C@H](C2)[C@H]3C(=O)O)ccc1C(=O)NC1C2CC3CC1CC(O)(C3)C2 (stereo partly drawn) | > 30 µM | IC50 [5]: 0.47 µM; IC50 [6]: 0.009 µM; inhibition [7]: Dose-dependent effect; IC50 [8]: 1.9 µM; inhibition [9]: 100%; Activity [10]: Non-Toxic; Activity [11]: Non-Toxic; Activity [12]: Active; Activity [13]: Active; Activity [14]: Active; Activity [15]: Active; Activity [16]: Active; Activity [17]: inactive; Activity [18]: inactive; Activity [19]: inactive; Activity [20]: inactive; IC50 [21]: > 50 µM; IC50 [22]: > 50 µM; IC50 [23]: > 50 µM
6 | – | 10.1 µM and 7.6 µM | inactive | CC(C)CCSc1nc(N2CCC[C@@H](CC(=O)O)C2)ccc1C(=O)NC1C2CC3CC1CC(O)(C3)C2 (stereo partly drawn) | – | –
7 | – | 3 µM and 1.6 µM | inactive | O=C(NC1C2CC3CC1CC(O)(C3)C2)c1ccc(N2C[C@@H]3[C@H](C2)[C@H]3C(=O)O)nc1SC1CCCC1 (stereo partly drawn) | – | –
8 | – | 1.63 µM and 1.4 µM | inactive | CC(C)CCSc1nc(N2C[C@@H]3[C@H](C2)[C@H]3C(=O)O)ccc1C(=O)NC1C2CC3CC1CC(O)(C3)C2 (stereo partly drawn) | – | –
9 | – | 15 µM | – | O=C(O)C[C@@H]1CCCN(c2ccc(C(=O)NC3CCCCC3)c(OCCCC(F)(F)F)n2)C1 | – | –
10 | – | 21 µM | – | CC(C)CCOc1nc(Nc2coc(C(=O)O)n2)ccc1C(=O)NC1C2CC3CC1CC(O)(C3)C2 (stereo not drawn) | – | –
11 | – | 20 µM | – | CC(Oc1nc(N2CCC[C@@H](CC(=O)O)C2)ccc1C(=O)NC1CCCCC1)C1CC1 (stereo partly drawn) | – | –
12 | – | > 50 µM | – | CCOc1nc(N2CCC[C@@H](CC(=O)O)C2)ccc1C(=O)NC1CCCCC1 | – | –
